Here are results for 19 compounds from ChEMBL document CHEMBL1275285, “Synthesis, antimicrobial and anti-inflammatory activities of novel 5-(1-adamantyl)-1,3,4-thiadiazole derivatives” (2010).

What all share (format): functional
The test system of assay [1] is Pseudomonas aeruginosa. Description: Antimicrobial activity against Pseudomonas aeruginosa IFO 3448 at 200 ug/8 mm disk after 24 hrs by agar disk diffusion method. The procedure, abridged:
(§1)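 Agar disc diffusion on Mueller-Hinton agar: 8 mm filter paper discs moistened with compound in DMSO (200 per disc) placed on plates pre-inoculated with each organism; incubated at 37 °C; growth inhibition zone diameter read after 24 h for bacteria, 48 h for C. albicans.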
Background: A growth-free zone around the sample is the usual read-out of agar diffusion tests.

Assay [2] has as its system Staphylococcus aureus. The assay can be described thus: Antimicrobial activity against Staphylococcus aureus IFO 3060 at 200 ug/8 mm disk after 24 hrs by agar disk diffusion method. The procedure, abridged:
as §1

Assay [3] has as its system Bacillus subtilis. The assay can be described thus: Antimicrobial activity against Bacillus subtilis IFO 3007 at 200 ug/8 mm disk after 24 hrs by agar disk diffusion method. The procedure, abridged: as §1
The test system of assay [4] is Bacillus subtilis. Description: Antimicrobial activity against Bacillus subtilis IFO 3007 after 24 hrs. The method, boiled down:
(§2)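 MIC by two-fold serial dilution in wells inoculated with 10^6 CFU/mL of each organism; incubated at 36 °C for 24 h (bacteria); MIC taken as lowest concentration giving no visible growth by unaided eye.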

Assay [5] relates to Candida albicans. Description: Antimicrobial activity against Candida albicans IFO 0583 at 200 ug/8 mm disk after 48 hrs by agar disk diffusion method. The method, boiled down: as §1
The subject of assay [6] is Micrococcus luteus. Description: Antimicrobial activity against Micrococcus luteus IFO 3232 at 200 ug/8 mm disk after 24 hrs by agar disk diffusion method. The procedure, abridged:
as §1

In assay [7] the test system is Escherichia coli. The assay can be described thus: Antimicrobial activity against Escherichia coli IFO 3301 at 200 ug/8 mm disk after 24 hrs by agar disk diffusion method. The method, boiled down: as §1
In assay [8] the test system is Rattus norvegicus. The assay can be described thus: Antiinflammatory activity in Sprague-Dawley rat assessed as inhibition of carrageenan-induced paw edema at 5 mg/kg, ip administered 1 hrs before carrageenan challenge relative to untreated control. The following applies: route intraperitoneal. (In general: In the carrageenan paw model, swelling and tenderness develop within hours.)

In assay [9] the test system is Rattus norvegicus. Description: Antiinflammatory activity in Sprague-Dawley rat assessed as inhibition of carrageenan-induced paw edema at 20 mg/kg, ip administered 1 hrs before carrageenan challenge relative to untreated control. The note with it: route intraperitoneal.
Assay [10] has as its system Rattus norvegicus. The assay can be described thus: Antiinflammatory activity in Sprague-Dawley rat assessed as inhibition of carrageenan-induced paw edema at 40 mg/kg, ip administered 1 hrs before carrageenan challenge relative to untreated control. The following applies: route intraperitoneal.
Assay [11] concerns Micrococcus luteus. Description: Antimicrobial activity against Micrococcus luteus IFO 3232 after 24 hrs. The procedure, abridged: (§3)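 MIC by two-fold serial dilution in wells, inoculated with microbial suspensions at 10^6 CFU/mL. Incubation was at 36 °C for 24 h (bacteria) or 48 h (C. albicans). MIC was the lowest concentration fully inhibiting visible growth, read by unaided eye.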

The subject of assay [12] is Bacillus subtilis. Description: Antimicrobial activity against Bacillus subtilis IFO 3007 at 100 ug/8 mm disk after 24 hrs by agar disk diffusion method. The procedure, abridged:
(§4)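 Agar disc diffusion on Mueller-Hinton agar. Sterile 8 mm filter-paper discs were moistened with the agent dissolved in DMSO and placed on plates already inoculated with the organism. Plates were incubated at 37 °C, and growth-inhibition zone diameters were measured after 24 h.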

The test system of assay [13] is Escherichia coli. Description: Antimicrobial activity against Escherichia coli IFO 3301 at 100 ug/8 mm disk after 24 hrs by agar disk diffusion method. The procedure, abridged: as §4
Assay [14] has as its system Pseudomonas aeruginosa. Description: Antimicrobial activity against Pseudomonas aeruginosa IFO 3448 after 24 hrs. The method, boiled down: as §2
In assay [15] the test system is Pseudomonas aeruginosa. The assay can be described thus: Antimicrobial activity against Pseudomonas aeruginosa IFO 3448 at 100 ug/8 mm disk after 24 hrs by agar disk diffusion method. The method, boiled down: as §4
For assay [16], the system named is Staphylococcus aureus. The assay can be described thus: Antimicrobial activity against Staphylococcus aureus IFO 3060 at 100 ug/8 mm disk after 24 hrs by agar disk diffusion method. The procedure, abridged:
as §4

In assay [17] the test system is Staphylococcus aureus. The assay can be described thus: Antimicrobial activity against Staphylococcus aureus IFO 3060 after 24 hrs. The method, boiled down: as §3
For assay [18], the system named is Micrococcus luteus. Description: Antimicrobial activity against Micrococcus luteus IFO 3232 at 100 ug/8 mm disk after 24 hrs by agar disk diffusion method. The procedure, abridged: as §4
Assay [19] relates to Candida albicans. The assay can be described thus: Antimicrobial activity against Candida albicans IFO 0583 after 48 hrs. The note with it: IFO 0583, 48 h. The procedure, abridged:
as §3

Assay [20] has as its system Candida albicans. The assay can be described thus: Antimicrobial activity against Candida albicans IFO 0583 at 100 ug/8 mm disk after 48 hrs by agar disk diffusion method. The procedure, abridged:
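Reference antifungal applied at 100 per 8 mm disc on Mueller-Hinton agar pre-inoculated with C. albicans; 37 °C incubation; inhibition zone diameter measured at 48 h.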

In assay [21] the test system is Escherichia coli. Description: Antimicrobial activity against Escherichia coli IFO 3301 after 24 hrs. The following applies: IFO 3301, 24 h. The method, boiled down: as §2

Converted amounts (≈) assume the structure as drawn. The source made the active and inactive calls. The rule behind the calls is not given here.

In the case of `S=C(Nc1ccc(Cl)cc1)Nc1nnc(C23CC4CC(CC(C4)C2)C3)s1`, the “growth inhibition (GI)” value in assay [1], in assay [5] and in [7] was “inactive” each time. Moreover, the GI came out at 15 mm in [2], 20 mm in assay [3] and 12 mm in [6]. Besides, the MIC (in general, the least concentration at which growth counts as inhibited) in [4] (IFO 3007, 24 h) amounted to 2 µg/mL (≈ 4.94 µM).

Turning to `Fc1ccc(Cn2nc(C34CC5CC(CC(C5)C3)C4)sc2=S)cc1`, the “growth inhibition (GI)” value in assay [1], in [2], in assay [3], in assay [6] and in [7] was “inactive” in each case. For the same compound, the GI in assay [5] amounted to 14 mm.

With `S=c1sc(C23CC4CC(CC(C4)C2)C3)nn1Cc1ccc(Cl)cc1`, the “growth inhibition (GI)” value in assay [1], in [2], in assay [3], in assay [5], in assay [6] and in assay [7] was “inactive” throughout.

With `O=c1[nH]nc(C23CC4CC(CC(C4)C2)C3)s1`, the “growth inhibition (GI)” value in assay [1], in assay [2], in assay [3], in [5], in [6] and in assay [7] was “inactive” each time.

For the compound `S=c1sc(C23CC4CC(CC(C4)C2)C3)nn1CN1CCN(c2ccccc2)CC1`, the “growth inhibition (GI)” value in [1], in assay [2], in [5], in assay [6] and in [7] was “inactive” throughout. In assay [3], this compound gave a GI of 14 mm.

`O=[N+]([O-])c1ccc(Cn2nc(C34CC5CC(CC(C5)C3)C4)sc2=S)cc1`: the “growth inhibition (GI)” value in assay [1], in assay [2], in assay [3], in [5], in assay [6] and in assay [7] was “inactive” throughout.

Regarding `COc1ccc2c(c1)c(CC(=O)O)c(C)n2C(=O)c1ccc(Cl)cc1` [INDOMETHACIN], the inhibition in vivo – broadly, the share of the control response that was lost under treatment – at 5 mg/kg in assay [8] came out at 52.8%.

On to `CN1CCN(Cn2nc(C34CC5CC(CC(C5)C3)C4)sc2=S)CC1`, for which the “growth inhibition (GI)” value in [1], in assay [5] and in assay [7] was “inactive” each time. The GI in assay [2] was 13 mm; in [3] it was 14 mm; in assay [6], 14 mm.

Consider `CC(C(=O)O)n1nc(C23CC4CC(CC(C4)C2)C3)sc1=S` (racemic), for which the “growth inhibition (GI)” value in assay [1], in assay [5] and in assay [7] was “inactive” in each case. The GI is given as 18 mm in [2], 20 mm in assay [3] and 13 mm in [6]. Also, the inhibition in vivo at 20 mg/kg in assay [9] was determined as 50.6%. In assay [4] (IFO 3007, 24 h), this compound returned an MIC of 4 µg/mL (≈ 12.3 µM). Further, in [10], the inhibition in vivo at 40 mg/kg is 65.2%.

For `CCN1CCN(Cn2nc(C34CC5CC(CC(C5)C3)C4)sc2=S)CC1`, the “growth inhibition (GI)” value in assay [1], in assay [5], in assay [6] and in [7] was “inactive” each time. Further, the values for the GI in assay [2] and in [3] were 12 mm and 13 mm, respectively. Moreover, in assay [9], the inhibition in vivo at 20 mg/kg was 11.3%. Besides, in assay [10], the inhibition in vivo at 40 mg/kg worked out at 10.6%.

Regarding `O=C(O)CCn1nc(C23CC4CC(CC(C4)C2)C3)sc1=S`, the “growth inhibition (GI)” value in assay [1], in assay [6] and in [7] was “inactive” throughout. Moreover, the results for the GI in [2], in assay [3] and in [5] were 11 mm, 13 mm and 11 mm, respectively. Also, the inhibition in vivo at 20 mg/kg in assay [9] stood at 7.47%. Also, the inhibition in vivo at 40 mg/kg in assay [10] worked out at 36.8%.

On to `S=c1sc(C23CC4CC(CC(C4)C2)C3)nn1Cc1ccccc1`, for which the “growth inhibition (GI)” value in assay [1], in [2], in assay [3], in assay [5], in assay [6] and in [7] was “inactive” in each case. Also, in assay [9], the inhibition in vivo at 20 mg/kg turned out to be 1.12%. In assay [10], the inhibition in vivo at 40 mg/kg amounted to 0.92%.

Regarding GENTAMICIN, the MIC in assay [11] stood at 2 µg/mL; in [4], 2 µg/mL; in assay [14] it was 1 µg/mL; in assay [17], 2 µg/mL. Further, the GI in assay [12] was 25 mM; in [13], 20 mM; in assay [15], 19 mM; in assay [16], 26 mM; in [18] it was 18 mM.

Turning to `O=C(O)Cn1nc(C23CC4CC(CC(C4)C2)C3)sc1=S`, the “growth inhibition (GI)” value in assay [1] and in assay [7] was “inactive” each time. Further, the GI in [2] was determined as 18 mm; in [3], 22 mm; in assay [5] it was 17 mm; in assay [6], 16 mm. Also, the inhibition in vivo at 20 mg/kg in [9] came out at 29.5%. The lowest concentration to inhibit growth in assay [4] (IFO 3007, 24 h) (MIC) was 2 µg/mL (≈ 6.44 µM). The inhibition in vivo at 40 mg/kg in assay [10] amounted to 32.7%.

`Fc1ccc(NC(=S)Nc2nnc(C34CC5CC(CC(C5)C3)C4)s2)cc1`: the “growth inhibition (GI)” value in assay [1], in assay [5] and in [7] was “inactive” throughout. The GI in [2] is 14 mm; in [3], 19 mm; in assay [6], 11 mm. For the same compound, in assay [4] (IFO 3007, 24 h), inhibition of growth (MIC) required 4 µg/mL (≈ 10.3 µM).

Compound `Clc1ccccc1C(c1ccccc1)(c1ccccc1)n1ccnc1` [CLOTRIMAZOLE] yielded an MIC in assay [19] of 2 µg/mL (≈ 5.8 µM). For the same compound, the GI in assay [20] is 21 mm.

Take `CC1(C)S[C@@H]2[C@H](NC(=O)[C@H](N)c3ccccc3)C(=O)N2[C@H]1C(=O)O` [AMPICILLIN]: the MIC in [11] (IFO 3232, 24 h) came to 2 µg/mL (≈ 5.72 µM); in assay [4] (IFO 3007, 24 h), 0.5 µg/mL (≈ 1.43 µM); in assay [14] (IFO 3448, 24 h) it was 2 µg/mL (≈ 5.72 µM). Also, the GI amounted to 21 mm in assay [12]; 17 mm in [13]; 17 mm in assay [15]; 23 mm in assay [16]; 19 mm in assay [18].

On to `S=C(Nc1ccccc1)Nc1nnc(C23CC4CC(CC(C4)C2)C3)s1`, for which the “growth inhibition (GI)” value in assay [1], in assay [5] and in assay [7] was “inactive” throughout. Also, the GI in assay [2] was 13 mm; in assay [3], 14 mm; in [6], 15 mm.

Turning to `S=c1[nH]nc(C23CC4CC(CC(C4)C2)C3)s1`, the GI turned out to be 20 mm in assay [1], 13 mm in assay [2], 13 mm in assay [3] and 27 mm in assay [7]. Moreover, the “growth inhibition (GI)” value in assay [5] and in assay [6] was “inactive” each time. Moreover, the MIC worked out at 2 µg/mL (≈ 7.92 µM) in assay [14] (IFO 3448, 24 h) and 0.5 µg/mL (≈ 1.98 µM) in assay [21].
